In article PMC3780362 (Nuclear medicine and biology, 2009):
Blank lines part the entries; values can stand above or below the compound they belong to.

Assays:
5-HT1B receptor [1] = target: T1, 5-HT1B receptor (Macaca mulatta, UniProt F6SFA9); assay: Baseline brain PET imaging with [11C]P943; type: in vivo, Rhesus monkey
Summary of the method: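 Rhesus monkeys (5-8 kg) were fasted overnight, given ketamine 10 mg/kg i.m. and glycopyrrolate, then kept on ~2% isoflurane and scanned on HRRT PET after a transmission scan. Tracer dose was 5-7 mCi. Bolus scan: one animal, 120 min list-mode acquisition. Bolus plus infusion scans: Kbol 150 min, four animals. BPND = mean ROI/cerebellum concentration over 70-100 min, minus 1.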

5-HT1B receptor [2] = target: T1, 5-HT1B receptor; assay: Binding selectivity PET study: blocking of [11C]P943 with GR127935; type: in vivo, Rhesus monkey
Summary of the method: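 About three hours later came a second scan with GR127935 2 mg/kg i.v. bolus given before the tracer. Dose was 5.4 ± 0.7 mCi at 6.3 ± 0.9 mCi/nmol. BPND = ROI/cerebellum ratio from 70-100 min, minus 1, in control and blocked scans.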

5-HT1B receptor [3] = target: T1, 5-HT1B receptor; assay: Binding saturability PET study; type: in vivo, Rhesus monkey; settings: high SA
Summary of the method: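 Self-block design: 2 anesthetized rhesus monkeys, each scanned on two days at high, medium and low specific activity by adding unlabeled test compound (12 scans). Dosing was 2 min i.v. bolus plus 118 min constant infusion, Kbol 150 min for high-SA scans. Net high SA at injection was 111.7 MBq/nmol. BPND = ROI/cerebellum equilibrium ratio over 70-100 min, minus 1.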

5-HT1B = 5-HT1B (Homo sapiens, UniProt P28222); assay: NIMH Psychoactive Drug Screening Program binding; settings: based on the in vitro data
human 5-HT1B receptor = settings: selectivity; cited from earlier work
[4] = Mean of two monkeys, GR127935 2 mg/kg i.v.
[5] = Monkey#1, GR127935 2 mg/kg i.v.
[6] = Monkey#2, GR127935 2 mg/kg i.v.

T1 sequence (F6SFA9 1-390): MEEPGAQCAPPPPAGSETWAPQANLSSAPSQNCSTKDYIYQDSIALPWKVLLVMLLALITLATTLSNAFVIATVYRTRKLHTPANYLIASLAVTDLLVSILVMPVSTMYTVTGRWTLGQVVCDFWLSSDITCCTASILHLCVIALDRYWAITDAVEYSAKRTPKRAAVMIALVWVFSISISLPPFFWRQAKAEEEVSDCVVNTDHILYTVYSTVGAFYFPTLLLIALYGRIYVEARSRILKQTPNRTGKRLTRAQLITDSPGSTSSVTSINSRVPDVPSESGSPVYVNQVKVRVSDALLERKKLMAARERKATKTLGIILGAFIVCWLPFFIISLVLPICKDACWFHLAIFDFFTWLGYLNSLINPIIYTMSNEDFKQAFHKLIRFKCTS
5-HT1B, sequence (P28222 whole entry, species assumed): as the sequence (F6SFA9 1-390) above, with A20V, T35A, A45S, V105I, D198E, R301K, L337M counted along it

time of peak uptake in most brain regions (5-HT1B receptor [1]; 2 hr baseline scan, bolus injection): 10 to 30 min
time at which equilibrium was reached in the brain (5-HT1B receptor [1]; bolus plus infusion): ~70 min
BPND frontal cortex, control scan (5-HT1B receptor [2]; before blockade, paired study): 0.49
BPND occipital, control scan (5-HT1B receptor [2]; before blockade, paired study): 0.71
BPND at high specific activity, globus pallidus (5-HT1B receptor [3]): 0.57
BPND at high specific activity, occipital cortex (5-HT1B receptor [3]; highest value): 0.80
Compound: COC(C)(C)c1ccc(N2CC[C@@H](Cc3ccccc3N3CCN(C)CC3)C2=O)cc1 [[^11C]P943, (R)-1-(4-(2-methoxypropan-2-yl)phenyl)-3-(2-(4-methylpiperazin-1-yl)benzyl)pyrrolidin-2-one]

affinity for 5HT1B higher than for 5-HT1A receptors (5-HT1B): 50-100 times
Compound: COC(C)(C)c1ccc(N2CC[C@@H](Cc3ccccc3N3CCN(C)CC3)C2=O)cc1 [P943, R-1-[4-(2-methoxy-isopropyl)-phenyl]-3-[2-(4-methyl-piperazin-1-yl)benzyl]-pyrrolidin-2-one]
affinity for other 5-HT and non-5-HT receptors lower than for 5-HT1B (human 5-HT1B receptor): at least 100 fold

%Reduction in BPND Caudate (5-HT1B receptor [2]; [4]): 62%
%Reduction in BPND Cingulate (5-HT1B receptor [2]; [4]): 64%
%Reduction in BPND Frontal (5-HT1B receptor [2]; [4]): 91%
%Reduction in BPND Globus Pallidus (5-HT1B receptor [2]; [4]): 73%
%Reduction in BPND Insula (5-HT1B receptor [2]; [4]): 53%
%Reduction in BPND Occipital (5-HT1B receptor [2]; [4]): 95%
%Reduction in BPND Putamen (5-HT1B receptor [2]; [4]): 40%
%Reduction in BPND Thalamus (5-HT1B receptor [2]; [4]): 75%
%Reduction in BPND Caudate (5-HT1B receptor [2]; [5]): 78%
%Reduction in BPND Cingulate (5-HT1B receptor [2]; [5]): 66%
%Reduction in BPND Frontal (5-HT1B receptor [2]; [5]): 84%
%Reduction in BPND Globus Pallidus (5-HT1B receptor [2]; [5]): 80%
%Reduction in BPND Insula (5-HT1B receptor [2]; [5]): 61%
%Reduction in BPND Occipital (5-HT1B receptor [2]; [5]): 96%
%Reduction in BPND Putamen (5-HT1B receptor [2]; [5]): 47%
%Reduction in BPND Thalamus (5-HT1B receptor [2]; [5]): 76%
%Reduction in BPND Caudate (5-HT1B receptor [2]; [6]): 45%
%Reduction in BPND Cingulate (5-HT1B receptor [2]; [6]): 61%
%Reduction in BPND Frontal (5-HT1B receptor [2]; [6]): 98%
%Reduction in BPND Globus Pallidus (5-HT1B receptor [2]; [6]): 66%
%Reduction in BPND Insula (5-HT1B receptor [2]; [6]): 45%
%Reduction in BPND Occipital (5-HT1B receptor [2]; [6]): 94%
%Reduction in BPND Putamen (5-HT1B receptor [2]; [6]): 33%
%Reduction in BPND Thalamus (5-HT1B receptor [2]; [6]): 74%
BPND frontal cortex after blockade (5-HT1B receptor [2]; after GR127935 2 mg/kg i.v.): 0.06
BPND occipital after blockade (5-HT1B receptor [2]; after GR127935 2 mg/kg i.v.): 0.03
Compound: COc1ccc(NC(=O)c2ccc(-c3ccc(-c4noc(C)n4)cc3C)cc2)cc1N1CCN(C)CC1 [GR127935]
